Measurements taken from publication PMC9590589 (RSC Advances, 2022).

Columns and labels:
Assay type in all cases: cell-based
MDA-MB231 (breast) cells = assay: MTT cytotoxicity assay, MDA-MB231; details: Homo sapiens, MDA-MB-231, 24 h, read-out: Cytotoxic activity, IC50, MDA-MB231
Method in brief: (§1)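 Cells grown in DMEM/F12 with 10% FBS, penicillin (100 U mL−1) and streptomycin (100 μg mL−1) at 37 °C, 5% CO2, and passaged twice weekly by trypsinization. Seeded at 5 × 10^3 cells per well for 24 h, then exposed to a range of test compound concentrations for 24 h. MTT (5 mg mL−1 stock) added for 2 h, supernatant removed, formazan dissolved in DMSO, absorbance read at 540 nm, and IC50 calculated. Controls: doxorubicin (positive) and 0.75% DMSO (negative).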

[1] = tested on: Huh-7 (hepatocellular carcinoma) cells; assay: MTT cytotoxicity assay, Huh-7; details: Homo sapiens, Huh-7, 24 h, read-out: Cytotoxic activity, IC50, Huh-7
Method in brief: as §1

[2] = tested on: KKU-100 (cholangiocarcinoma) cells; assay: MTT cytotoxicity assay, KKU-100; details: Homo sapiens, KKU100, 24 h, read-out: Cytotoxic activity, IC50, KKU-100
Method in brief: as §1

[3] = MTT cytotoxicity assay, NHDF; details: human, normal human dermal fibroblasts (NHDF)
Method in brief: as §1

[4] = tested on: MDA-MB231, Huh-7, KKU-100 and normal human dermal fibroblast (NHDF) cell lines; assay: MTT cytotoxicity assay, all cell lines; details: 24 h, read-out: IC50 values against all the cell lines
Method in brief: as §1

Compound | IC50 (MDA-MB231 (breast) cells) [µM] | IC50 [1] [µM] | IC50 [2] [µM] | IC50 at 24 h [3] [µM] | IC50 [4] [µM]
CC(C)=CCOc1ccc(-c2coc3cc(OCC=C(C)C)cc(O)c3c2=O)cc1 [Compound 9, 7,4′-di-O-prenylgenistein] | > 100 | > 100 | > 100 | > 100 | > 100
COc1cccc2c1C(=O)c1c(O)c3c(c(O)c1C2=O)C[C@@](O)(C(=O)CO)C[C@@H]3O[C@H]1C[C@H](N)[C@H](O)[C@H](C)O1 [Doxorubicin, reference compound] |  |  | 1.9 | 5 | 
